According to ChEMBL document CHEMBL6134795, “Mannich reaction mediated derivatization of chromones and their biological evaluations as putative multipotent ligands for the treatment of Alzheimer's disease” (RSC Med Chem, 2024):

Legend:
[1] = target: T1, Cholinesterase (Homo sapiens, UniProt P06276); assay: Inhibition of recombinant BuChE (unknown origin) using BTCI as substrate at 20 uM preincubated for 30 mins followed by substrate addition by TECAN multiplate reader analysis relative to control
Procedure, shortened: (§1)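 Ellman method as for AChE, using butyrylcholinesterase with BTCI as substrate. Enzyme and compound preincubated 30 min at 37 °C in a CO2 incubator, then DTNB and BTCI added; absorbance read at 417 nm. Screening at 20 μM as % inhibition; IC50 for compounds exceeding 50% inhibition at 20 μM. Triplicate.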

[2] = target: T2, Amine oxidase [flavin-containing] B (Homo sapiens, UniProt P27338); assay: Inhibition of recombinant MAO-B (unknown origin) at 20 uM preincubated for 30 mins followed substrate addition by Amplex Red reagent based fluorescence analysis relative to control
T2 sequence (P27338 whole entry): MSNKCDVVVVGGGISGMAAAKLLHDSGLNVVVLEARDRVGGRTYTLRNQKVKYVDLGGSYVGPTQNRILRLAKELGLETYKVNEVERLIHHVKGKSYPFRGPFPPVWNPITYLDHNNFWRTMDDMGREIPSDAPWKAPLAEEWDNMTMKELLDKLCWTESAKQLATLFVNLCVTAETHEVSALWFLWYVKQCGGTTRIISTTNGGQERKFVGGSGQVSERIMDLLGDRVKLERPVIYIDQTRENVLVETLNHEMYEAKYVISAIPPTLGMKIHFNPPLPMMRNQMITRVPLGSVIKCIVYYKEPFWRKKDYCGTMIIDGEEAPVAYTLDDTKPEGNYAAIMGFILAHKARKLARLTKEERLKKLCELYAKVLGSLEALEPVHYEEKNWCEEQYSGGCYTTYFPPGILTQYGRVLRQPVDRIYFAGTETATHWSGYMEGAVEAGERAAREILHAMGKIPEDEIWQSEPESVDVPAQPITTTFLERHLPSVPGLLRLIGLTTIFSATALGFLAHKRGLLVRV
Procedure, shortened: (§2)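 Recombinant MAO enzyme preincubated with compound 30 min at 37 °C; substrate, HRP and Amplex Red working solution then added; H2O2 formation read at 37 °C by fluorescence, ex 545/em 590 nm. Screening at 20 μM as % inhibition versus control; IC50 only for compounds above 50% inhibition at 20 μM; triplicate (n = 3).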

[3] = target: Amyloid-beta precursor protein (Homo sapiens) (UniProt P05067); assay: Inhibition of self-induced amyloid beta (1 to 42 residues) (unknown origin) aggregation at 20 uM incubated at 48 hrs by fluorimetry-based thioflavin T assay
Procedure, shortened: (§3)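 Aβ1-42 pretreated with HFIP (1 mg mL−1) and dried, then incubated with compound (20 μM) at 37 °C for 24 h; an aliquot transferred and incubated further to 48 h. Glycine–NaOH buffer pH 8.0 with 5 μM ThT added; fluorescence read at 440–485 nm. % inhibition calculated against the Aβ-only control taken as 0%.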

[4] = target: Amyloid-beta precursor protein (Homo sapiens) (UniProt P05067); assay: Inhibition of self-induced amyloid beta (1 to 42 residues) (unknown origin) aggregation at 20 uM incubated at 24 hrs by fluorimetry-based thioflavin T assay; procedure, shortened: as §3
[5] = target: T1, Cholinesterase; assay: Inhibition of recombinant BuChE (unknown origin) using BTCI as substrate preincubated for 30 mins followed by substrate addition by TECAN multiplate reader analysis; procedure, shortened: as §1
[6] = target: T2, Amine oxidase [flavin-containing] B; assay: Inhibition of recombinant MAO-B (unknown origin) preincubated for 30 mins followed substrate addition by Amplex Red reagent based fluorescence analysis
[7] = target: T3, Acetylcholinesterase (Homo sapiens, UniProt P22303); assay: Reversible inhibition of AChE (unknown origin) assessed as residual activity at 100 times IC50 incubated for 30 mins by dilution method relative to control
Procedure, shortened: (§4)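 Samples then diluted 100-fold with substrate, giving final inhibitor levels of 0.1× and 1× IC50. Recovered activity measured relative to control; triplicate.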

[8] = target: T3, Acetylcholinesterase; assay: Reversible inhibition of AChE (unknown origin) assessed as residual activity at 10 times IC50 incubated for 30 mins by dilution method relative to control; procedure, shortened: as §4
[9] = target: T3, Acetylcholinesterase; assay: Reversible inhibition of AChE (unknown origin) assessed as residual activity at 1 times IC50 incubated for 30 mins by dilution method relative to control; procedure, shortened: as §4
[10] = target: T3, Acetylcholinesterase; assay: Reversible inhibition of AChE (unknown origin) assessed as residual activity at 0.1 times IC50 incubated for 30 mins by dilution method relative to control; procedure, shortened: as §4
[11] = target: T2, Amine oxidase [flavin-containing] B; assay: Reversible inhibition of MAO-B (unknown origin) assessed as residual activity at 100 times IC50 incubated for 30 mins by dilution method relative to control; settings: 0.5 h
[12] = target: T2, Amine oxidase [flavin-containing] B; assay: Reversible inhibition of MAO-B (unknown origin) assessed as residual activity at 10 times IC50 incubated for 30 mins by dilution method relative to control; settings: 0.5 h
[13] = target: T2, Amine oxidase [flavin-containing] B; assay: Reversible inhibition of MAO-B (unknown origin) assessed as residual activity at 1 times IC50 incubated for 30 mins by dilution method relative to control; settings: 0.5 h
[14] = target: T2, Amine oxidase [flavin-containing] B; assay: Reversible inhibition of MAO-B (unknown origin) assessed as residual activity at 0.1 times IC50 incubated for 30 mins by dilution method relative to control; settings: 0.5 h
[15] = system: SH-SY5Y; assay: Cytotoxicity against human SH-SY5Y cells assessed as cell viability at 1 uM by MTT assay relative to control; assay type: functional; settings: read-out: Activity
Procedure, shortened: (§5)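 SH-SY5Y cells (DMEM/F-12 with 10% FBS, 1% horse serum, 1% penicillin) preincubated 24 h with compound at 1, 5 or 25 μM; MTT converted to formazan, solubilised in DMSO, absorbance read at 595 nm; viability expressed as percentage of untreated control.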

[16] = system: SH-SY5Y; assay: Cytotoxicity against human SH-SY5Y cells assessed as cell viability at 5 uM by MTT assay relative to control; assay type: functional; settings: read-out: Activity; procedure, shortened: as §5
[17] = system: SH-SY5Y; assay: Cytotoxicity against human SH-SY5Y cells assessed as cell viability at 25 uM by MTT assay relative to control; assay type: functional; settings: read-out: Activity; procedure, shortened: as §5
[18] = system: SH-SY5Y; assay: Cytotoxicity against human SH-SY5Y cells assessed as reduction in cell viability at 1 to 25 uM by MTT assay; assay type: functional, cell-based; settings: dose 1-25 µM; procedure, shortened: as §5
[19] = system: SH-SY5Y; assay: Inhibition of ROS production in human SH-SY5Y cells assessed as intracellular ROS level at 1 uM incubated for 24 hrs by DCF-DA staining based fluorescence analysis relative to control; assay type: functional
Procedure, shortened: (§6)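 Cultured SH-SY5Y cells exposed to compound (1, 5, 25 μM) for 24 h; intracellular ROS detected with DCF-DA, which is converted to fluorescent 2,7-DCF, read at ex 478/em 518 nm. Inhibition is expressed relative to control. Mean ± SD of triplicate or more independent experiments.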

[20] = system: SH-SY5Y; assay: Inhibition of ROS production in human SH-SY5Y cells assessed as intracellular ROS level at 5 uM incubated for 24 hrs by DCF-DA staining based fluorescence analysis relative to control; assay type: functional; procedure, shortened: as §6
[21] = system: SH-SY5Y; assay: Inhibition of ROS production in human SH-SY5Y cells assessed as intracellular ROS level at 25 uM incubated for 24 hrs by DCF-DA staining based fluorescence analysis relative to control; assay type: functional; procedure, shortened: as §6
[22] = system: SH-SY5Y; assay: Neuroprotective activity against 6-OHDA-induced cytotoxicity in human SH-SY5Y cells assessed as cell viability at 1 uM incubated for 24 hrs followed by exposure to 6-OHDA by MTT assay relative to control; assay type: functional; settings: read-out: Activity
Procedure, shortened: (§7)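 SH-SY5Y cells treated with compound (1, 5, 25 μM) and challenged with 6-OHDA; cultured 24 h at 37 °C under humidified 5% CO2. Viability measured by MTT as formazan absorbance at 594 nm and expressed relative to control.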

[23] = system: SH-SY5Y; assay: Neuroprotective activity against 6-OHDA-induced cytotoxicity in human SH-SY5Y cells assessed as cell viability at 5 uM incubated for 24 hrs followed by exposure to 6-OHDA by MTT assay relative to control; assay type: functional; settings: read-out: Activity; procedure, shortened: as §7
[24] = system: SH-SY5Y; assay: Neuroprotective activity against 6-OHDA-induced cytotoxicity in human SH-SY5Y cells assessed as cell viability at 25 uM incubated for 24 hrs followed by exposure to 6-OHDA by MTT assay relative to control; assay type: functional; settings: read-out: Activity; procedure, shortened: as §7
[25] = target: T4, Amine oxidase [flavin-containing] A (Homo sapiens, UniProt P21397); assay: Inhibition of recombinant MAO-A (unknown origin) at 20 uM preincubated for 30 mins followed substrate addition by Amplex Red reagent based fluorescence analysis relative to control; procedure, shortened: as §2
T4 sequence (P21397 whole entry): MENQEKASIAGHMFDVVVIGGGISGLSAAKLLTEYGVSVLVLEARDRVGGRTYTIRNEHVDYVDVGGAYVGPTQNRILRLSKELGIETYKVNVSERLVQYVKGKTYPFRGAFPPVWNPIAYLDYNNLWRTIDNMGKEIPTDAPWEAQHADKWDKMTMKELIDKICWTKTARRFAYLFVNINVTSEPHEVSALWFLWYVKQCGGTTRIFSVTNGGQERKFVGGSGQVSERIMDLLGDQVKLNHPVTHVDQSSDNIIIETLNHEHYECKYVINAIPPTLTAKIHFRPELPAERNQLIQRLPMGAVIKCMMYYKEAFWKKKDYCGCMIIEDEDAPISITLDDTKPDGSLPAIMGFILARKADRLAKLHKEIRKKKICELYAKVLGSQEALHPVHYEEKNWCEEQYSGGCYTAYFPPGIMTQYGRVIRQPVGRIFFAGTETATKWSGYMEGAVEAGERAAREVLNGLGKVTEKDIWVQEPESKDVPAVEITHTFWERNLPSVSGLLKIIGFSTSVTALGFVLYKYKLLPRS

T1 sequence (P06276 whole entry): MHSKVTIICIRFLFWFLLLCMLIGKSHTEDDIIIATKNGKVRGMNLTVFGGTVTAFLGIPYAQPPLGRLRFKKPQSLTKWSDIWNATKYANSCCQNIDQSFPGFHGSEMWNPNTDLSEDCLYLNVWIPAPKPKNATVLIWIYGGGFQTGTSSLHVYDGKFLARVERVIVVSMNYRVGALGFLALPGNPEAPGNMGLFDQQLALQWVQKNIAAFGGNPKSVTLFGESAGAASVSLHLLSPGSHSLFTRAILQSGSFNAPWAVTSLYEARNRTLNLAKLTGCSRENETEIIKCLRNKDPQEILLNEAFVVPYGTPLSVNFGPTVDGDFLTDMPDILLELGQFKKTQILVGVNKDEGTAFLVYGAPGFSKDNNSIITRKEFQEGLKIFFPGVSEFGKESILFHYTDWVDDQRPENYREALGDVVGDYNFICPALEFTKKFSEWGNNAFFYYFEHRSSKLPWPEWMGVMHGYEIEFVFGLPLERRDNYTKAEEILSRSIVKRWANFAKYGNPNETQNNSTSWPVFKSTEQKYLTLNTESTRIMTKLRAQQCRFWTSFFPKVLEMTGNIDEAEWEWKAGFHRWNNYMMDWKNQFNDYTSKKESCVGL
Amyloid-beta precursor protein (Homo sapiens), sequence (P05067 whole entry, the tested form may be a part): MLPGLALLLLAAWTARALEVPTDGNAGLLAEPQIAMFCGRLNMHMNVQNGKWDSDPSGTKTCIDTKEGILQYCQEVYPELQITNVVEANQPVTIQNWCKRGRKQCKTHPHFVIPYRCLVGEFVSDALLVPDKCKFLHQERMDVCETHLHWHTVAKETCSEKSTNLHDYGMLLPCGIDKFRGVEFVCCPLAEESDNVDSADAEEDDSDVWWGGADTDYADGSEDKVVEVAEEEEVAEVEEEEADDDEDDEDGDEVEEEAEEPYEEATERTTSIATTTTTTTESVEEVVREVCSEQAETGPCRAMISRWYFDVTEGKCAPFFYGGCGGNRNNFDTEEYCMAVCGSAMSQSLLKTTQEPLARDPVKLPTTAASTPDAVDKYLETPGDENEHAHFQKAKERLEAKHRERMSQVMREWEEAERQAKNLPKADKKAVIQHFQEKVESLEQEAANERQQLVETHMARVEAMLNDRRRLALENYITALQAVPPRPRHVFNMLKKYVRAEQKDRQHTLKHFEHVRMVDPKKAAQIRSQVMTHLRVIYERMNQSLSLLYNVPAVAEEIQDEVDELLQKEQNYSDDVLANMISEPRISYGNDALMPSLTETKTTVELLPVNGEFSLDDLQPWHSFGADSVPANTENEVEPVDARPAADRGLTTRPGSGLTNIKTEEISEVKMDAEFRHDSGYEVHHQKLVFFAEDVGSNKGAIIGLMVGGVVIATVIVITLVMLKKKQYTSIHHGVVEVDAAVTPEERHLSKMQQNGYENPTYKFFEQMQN
T3 sequence (P22303 whole entry): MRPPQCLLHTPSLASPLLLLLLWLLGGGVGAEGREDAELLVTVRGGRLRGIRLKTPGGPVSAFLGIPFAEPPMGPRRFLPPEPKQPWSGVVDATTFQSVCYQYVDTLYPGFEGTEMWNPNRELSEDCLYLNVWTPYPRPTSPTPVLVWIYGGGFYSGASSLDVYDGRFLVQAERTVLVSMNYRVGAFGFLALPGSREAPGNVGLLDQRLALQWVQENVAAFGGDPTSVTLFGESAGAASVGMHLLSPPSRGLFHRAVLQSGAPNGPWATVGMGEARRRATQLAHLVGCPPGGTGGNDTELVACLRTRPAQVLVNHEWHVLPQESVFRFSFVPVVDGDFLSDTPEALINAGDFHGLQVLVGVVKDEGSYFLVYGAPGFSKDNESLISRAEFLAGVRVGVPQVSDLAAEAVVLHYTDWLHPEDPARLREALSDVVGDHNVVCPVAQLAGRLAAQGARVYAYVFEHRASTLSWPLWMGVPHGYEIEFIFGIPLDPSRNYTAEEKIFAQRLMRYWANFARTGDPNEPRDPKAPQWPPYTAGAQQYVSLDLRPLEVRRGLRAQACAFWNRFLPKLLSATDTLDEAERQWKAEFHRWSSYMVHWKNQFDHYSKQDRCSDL

Row | Compound | inhibition [1] [%] | inhibition at 20 µM [2] [%] | inhibition [3] [%] | inhibition [4] [%] | further results
1 | C#CCOc1c(CN2CCCCC2)cc(-c2cc(=O)c3ccccc3o2)cc1OC | 89.9 | 50.8 | 28.5 | 22.4 | IC50 [5]: 1.95 µM; IC50 [6]: 19.6 µM; Activity [7]: 25.3%; Activity [8]: 33.1%; Activity [9]: 47.2%; Activity [10]: 71.3%; Activity [11]: 14%; Activity [12]: 32.6%; Activity [13]: 58.9%; Activity [14]: 76.3%; viability at 1 µM [15]: 97.1%; viability at 5 µM [16]: 94.4%; viability at 25 µM [17]: 91.9%; Activity [18]: Not toxic; inhibition at 1 µM [19]: 82.8%; inhibition at 5 µM [20]: 51%; inhibition at 25 µM [21]: 47%; viability at 1 µM [22]: 51.9%; viability at 5 µM [23]: 49.4%; viability at 25 µM [24]: 46.9%
2 | C#CCCCOc1c(CN2CCCCC2)cc(-c2cc(=O)c3ccccc3o2)cc1CN1CCCCC1 | 13.7 | 19.7 | 18 | 12 | 
3 | C#CCCCOc1c(CN2CCOCC2)cc(-c2cc(=O)c3ccccc3o2)cc1CN1CCOCC1 | 1 | 18.1 | 26.9 | 23.9 | 
4 | C#CCOc1c(CN2CCOCC2)cc(-c2cc(=O)c3ccccc3o2)cc1OC | 1.17 | 15.1 | 40.4 | 36.1 | 
5 | C#CCCCOc1c(CN2CCOCC2)cc(-c2cc(=O)c3ccccc3o2)cc1OCC | 6.37 | 18.2 |  |  | 
6 | C#CCCCOc1c(CN2CCOCC2)cc(-c2cc(=O)c3ccccc3o2)cc1OC | 3.35 | 18.8 |  |  | 
7 | C#CCOc1ccc(-c2cc(=O)c3ccccc3o2)cc1CN1CCOCC1 | 4.21 | 28.1 | 11.6 | 9 | 
8 | C#CCOc1c(CN2CCOCC2)cc(-c2cc(=O)c3ccccc3o2)cc1OCC |  | 8.37 |  |  | 
9 | C#CCCCOc1c(CN2CCCCC2)cc(-c2cc(=O)c3ccccc3o2)cc1OC | 21.6 | 15.6 |  |  | inhibition at 20 µM [25]: 0.75%
10 | C#CCCOc1c(CN2CCOCC2)cc(-c2cc(=O)c3ccccc3o2)cc1OC | 3.11 | 26.6 |  |  | inhibition at 20 µM [25]: 7.98%
